The source of these data is ChEMBL document CHEMBL1268863, “Bioactive Cycloperoxides Isolated from the Puerto Rican Sponge Plakortis halichondrioides” (J Nat Prod, 2010).

Assay [1] deals with A2058. The assay can be described thus: Cytotoxicity against human A2058 cells at 10 uM after 48 hrs […]. In kind it is functional.
Another assay has as its system Plasmodium falciparum. The assay can be described thus: Antimicrobial activity against chloroquine-resistant Plasmodium falciparum W2. In kind it is functional, organism-based. The gist of the method:
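Chloroquine-resistant W2 strain tested, with chloroquine as positive control; IC50 reported in µg/mL.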

In assay [2] the test system is DU-145. In words: Cytotoxicity against human DU145 cells after 48 hrs by MTT assay. Conditions: DU-145, 48 h. In kind it is functional, cell-based. The gist of the method: (§1)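 Cells cultured in RPMI-1640 or DMEM with 10% FBS and penicillin/streptomycin at 37 °C, 5% CO2, then seeded at 5,000/well and left overnight. Compound given at 0.1, 0.5, 1, 5, 10, 20 and 50 µM for 48 h with a DMSO vehicle control. Viability read by MTS formazan absorbance at 490 nm, in quadruplicate, and IC50 derived from the dose series.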
On the technique in general: Tetrazolium dyes change colour on reduction, which living cells bring about.

The test system of assay [3] is A2058. In words: Cytotoxicity against human A2058 cells after 48 hrs by MTT assay. In kind it is functional, cell-based. The settings on record: A2058, 48 h. The gist of the method:
as §1

In assay [4] the test system is DU-145. In words: Cytotoxicity against human DU145 cells at 10 uM after 48 hrs […]. The format is functional.
The test system of assay [5] is Mycobacterium tuberculosis. The assay can be described thus: Antimycobacterial activity Mycobacterium tuberculosis H37Rv. The format is functional, organism-based.

In brackets after ≈: the same amount, converted by molar mass. Bounds are passed on as bounds.

Regarding `CC/C=C/C=C/C=C/CCCCCCCC[C@@]1(C)C[C@](C)(CC(=O)O)OO1` [EPIPLAKINIC ACID F], the Activity in the assay on A2058 [1] was found to be 51%; in the assay on DU-145 [4], 15%. Further, the IC50 – broadly, the concentration at which inhibition is half-maximal – is 3 µg/mL (≈ 7.92 µM) with Plasmodium falciparum, 1 µM in the assay on DU-145 [2], > 10 µM in the assay on A2058 [3] and 92 µg/mL (≈ 243 µM) in assay [5].
As for `CCCCCCCCCCCCCCCC[C@@](C)(O)C[C@](C)(O)CC(=O)OC`, the figures for the Activity in the assay with A2058 [1] and in the assay on DU-145 [4] were 79% and 81%, respectively. The IC50 is > 10 µg/mL with Plasmodium falciparum, > 10 µM with DU-145 [2] and > 10 µM in the assay with A2058 [3].
Turning to `C[C@@]1(CCCCCCCCCc2ccc(O)cc2)C[C@]2(C)OC(=O)C[C@@H]2OO1` [PLAKORTOLIDE F], the Activity came out at 71% in the assay on A2058 [1] and 62% in the assay with DU-145 [4]. In addition, the IC50 in the assay on DU-145 [2] was > 10 µM; in the assay on A2058 [3] it was > 10 µM; in assay [5], 59 µg/mL (≈ 151 µM).
With `CCCCCCCCCCCCCCCC[C@]1(C)C[C@@](C)(CC(=O)OC)OO1`, the Activity in the assay on A2058 [1] turned out to be 69%; in the assay on DU-145 [4], 38%. Also, the IC50 was > 10 µg/mL in the assay on Plasmodium falciparum, 8 µM with DU-145 [2] and > 10 µM with A2058 [3].
In the case of `CC/C=C/C=C/C=C/CCCCCCCC[C@]1(C)C[C@]2(C)OC(=O)C[C@@H]2OO1` [PLAKORTOLIDE J], the Activity in the assay with A2058 [1] is given as 106%; in the assay on DU-145 [4], 112%. For the same molecule, the IC50 is > 10 µg/mL with Plasmodium falciparum, > 10 µM in the assay on DU-145 [2], > 10 µM with A2058 [3] and 71 µg/mL (≈ 182 µM) in assay [5].
With `CC/C=C/C=C/C=C/CCCCCCCC[C@]1(C)C[C@@](C)(CC(=O)OC)OO1` [EPIPLAKINIC ACID F METHYL ESTER], the Activity in the assay on A2058 [1] came out at 86%; in the assay with DU-145 [4], 92%. Moreover, the IC50 with Plasmodium falciparum is 4 µg/mL (≈ 10.2 µM); in the assay with DU-145 [2] it was > 10 µM; in the assay with A2058 [3] it was > 10 µM; in assay [5], 62 µg/mL (≈ 158 µM).
Consider `CCCCCCCCCCCCCCCC[C@]1(C)C[C@@](C)(O)CC(=O)O1`, for which the Activity with A2058 [1] is on record as 60%; with DU-145 [4], 102%. The IC50 is > 10 µg/mL in the assay on Plasmodium falciparum, > 10 µM in the assay with DU-145 [2], > 10 µM in the assay with A2058 [3] and 30 µg/mL (≈ 81.4 µM) in assay [5].
For `C[C@]1(CC(=O)O)C[C@@](C)(CCCCCCCCC(=O)O)OO1` [EPIPLAKINIDIOIC ACID], the Activity in the assay with A2058 [1] amounted to 23%; with DU-145 [4], 31%. The values for the IC50 with Plasmodium falciparum, with DU-145 [2] and with A2058 [3] were 0.3 µg/mL (≈ 0.948 µM), 4 µM and 3 µM, respectively.
Consider `CCCCCCCCCCCCCCCC[C@@](C)(O)C[C@]1(C)OC(=O)C[C@@H]1O`, for which the Activity with A2058 [1] is 75%; with DU-145 [4], 79%. Also, the IC50 is 0.6 µg/mL (≈ 1.51 µM) in the assay with Plasmodium falciparum, 24 µM in the assay on DU-145 [2], 24 µM with A2058 [3] and 13 µg/mL (≈ 32.6 µM) in assay [5].
Turning to `C[C@@](O)(CCCCCCCCCc1ccc(O)cc1)C[C@]1(C)OC(=O)C[C@@H]1O`, the Activity in the assay with A2058 [1] stood at 81%; in the assay on DU-145 [4], 95%. The values for the IC50 in the assay on Plasmodium falciparum, in the assay with DU-145 [2] and in the assay with A2058 [3] were 7 µg/mL (≈ 17.8 µM), > 10 µM and > 10 µM, respectively.
As to `CCCCCCCCCCCCCCCC[C@]1(C)C[C@]2(C)OC(=O)C[C@@H]2OO1`, the Activity in the assay on A2058 [1] turned out to be 8%; in the assay with DU-145 [4], 13%. Moreover, the IC50 in the assay on Plasmodium falciparum is 0.3 µg/mL (≈ 0.756 µM); in the assay on DU-145 [2] it was 2 µM; in the assay on A2058 [3], 0.8 µM; in assay [5], 68 µg/mL (≈ 171 µM).
